# Assay results taken from ChEMBL document CHEMBL2331410, “Synthesis and Pharmacological Characterization of Two Novel, Brain Penetrating P2X7 Antagonists” (ACS Med Chem Lett, 2013).
# Active and inactive are the calls of the source. The calls are words filed in the database; no cut-off is given here.
# How the values were obtained:
# [1] = Solubility of the compound at pH 2; assay type: physicochemical; conditions: buffer
# [2] = Plasma protein binding in human by equilibrium dialysis method; assay type: ADME, cell-free; conditions: read-out: PPB (converted)
# [3] = Apparent permeability from apical to basolateral side in human Caco2 cells at 1 uM after 60 mins by LC/MS/MS analysis; assay type: ADME, cell-based; conditions: Caco-2
# [4] = target: T1, P2X purinoceptor 7 (Rattus norvegicus, UniProt Q64663); assay: Antagonist activity at rat P2X7 receptor assessed as inhibition of ATP-induced Ca2+ flux by FLIPR assay
# T1 sequence (Q64663 whole entry): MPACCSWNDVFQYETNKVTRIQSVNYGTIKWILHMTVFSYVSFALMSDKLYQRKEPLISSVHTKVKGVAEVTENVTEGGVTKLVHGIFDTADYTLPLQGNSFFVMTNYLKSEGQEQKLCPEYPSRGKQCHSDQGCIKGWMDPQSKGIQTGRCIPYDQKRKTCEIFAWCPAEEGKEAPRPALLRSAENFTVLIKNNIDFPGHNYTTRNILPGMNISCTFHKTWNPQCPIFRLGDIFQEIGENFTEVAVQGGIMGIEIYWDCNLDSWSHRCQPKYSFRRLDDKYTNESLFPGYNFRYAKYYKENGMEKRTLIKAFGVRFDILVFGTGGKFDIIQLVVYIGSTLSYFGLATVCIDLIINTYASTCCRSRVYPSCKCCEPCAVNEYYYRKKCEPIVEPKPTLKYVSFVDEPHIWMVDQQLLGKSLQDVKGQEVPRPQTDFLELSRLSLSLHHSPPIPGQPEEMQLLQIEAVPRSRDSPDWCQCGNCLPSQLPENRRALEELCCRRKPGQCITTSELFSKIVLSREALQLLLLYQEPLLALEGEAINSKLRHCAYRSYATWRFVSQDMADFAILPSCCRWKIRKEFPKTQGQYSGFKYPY
# [5] = Extraction ratio in rat liver microsomes at 1 uM by LC/MS/MS analysis; assay type: ADME, Microsome; conditions: read-out: ERH
# [6] = Apparent permeability from basolateral to apical side in human Caco2 cells at 1 uM after […] by LC/MS/MS analysis; assay type: ADME, cell-based; conditions: Caco-2
# [7] = target: Sodium-dependent serotonin transporter (Homo sapiens, UniProt P31645); assay: Displacement of [3H]-Citalopram from human SERT expressed in human HEK293 cells after 1 hr by scintillation counting analysis; assay type: cell-based
# [8] = system: Rattus norvegicus; assay: Ex-vivo P2X7 receptor occupancy in sc dosed Sprague-Dawley rat brain assessed as inhibition of [3H]A804598 binding after 120 mins by autoradiographic analysis; assay type: functional
# [9] = organism: Rattus norvegicus; assay: Inhibition of rat nACHR at 1 uM relative to control
# [10] = target: T2, P2X purinoceptor 7 (Homo sapiens, UniProt Q99572); assay: Antagonist activity at P2X7 receptor in human PBMC assessed as inhibition of BzATP-induced IL1beta release incubated 30 mins prior to BzATP-challenge measured after 1.5 hrs by ELISA
# T2 sequence (Q99572 whole entry): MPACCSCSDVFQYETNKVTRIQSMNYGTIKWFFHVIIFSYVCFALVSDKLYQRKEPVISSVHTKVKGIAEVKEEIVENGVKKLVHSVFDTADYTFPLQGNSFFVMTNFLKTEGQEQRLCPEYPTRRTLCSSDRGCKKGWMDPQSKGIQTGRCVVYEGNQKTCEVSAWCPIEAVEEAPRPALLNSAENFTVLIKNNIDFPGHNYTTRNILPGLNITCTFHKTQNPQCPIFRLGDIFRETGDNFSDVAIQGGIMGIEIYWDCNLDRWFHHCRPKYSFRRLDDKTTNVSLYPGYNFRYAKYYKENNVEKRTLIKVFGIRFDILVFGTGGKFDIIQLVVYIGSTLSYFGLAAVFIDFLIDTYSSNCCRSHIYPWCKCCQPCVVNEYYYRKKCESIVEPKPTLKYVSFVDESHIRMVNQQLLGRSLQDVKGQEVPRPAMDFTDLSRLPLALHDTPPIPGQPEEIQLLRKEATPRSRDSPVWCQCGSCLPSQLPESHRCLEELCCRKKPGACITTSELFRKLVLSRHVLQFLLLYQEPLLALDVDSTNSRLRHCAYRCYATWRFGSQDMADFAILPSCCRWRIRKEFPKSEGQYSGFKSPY
# [11] = target: T3, Sodium-dependent dopamine transporter (Homo sapiens, UniProt Q01959); assay: Inhibition of human dopamine transporter
# [12] = target: T2, P2X purinoceptor 7; assay: Displacement of [3H]-A804598 from human recombinant P2X7 receptor expressed in human 1321N1 cell membranes after 1 hr by […]
# [13] = target: T2, P2X purinoceptor 7; assay: Antagonist activity at human recombinant P2X7 receptor expressed in human 1321N1 cells assessed as inhibition of BzATP-induced Ca2+ flux after 30 mins by FLIPR assay; assay type: cell-based
# [14] = target: Sodium-dependent serotonin transporter (Rattus norvegicus, UniProt P31652); assay: Displacement of [3H]-Citalopram from SERT in rat brain after 60 mins by scintillation counting analysis; assay type: tissue-based
# [15] = target: T3, Sodium-dependent dopamine transporter; assay: Inhibition of human dopamine transporter at 1 uM relative to control
# [16] = Inhibition of rat nACHR
# [17] = target: T1, P2X purinoceptor 7; assay: Antagonist activity at rat P2X7 receptor by radioligand binding assay
# [18] = target: T4, Substance-K receptor (Homo sapiens) (UniProt P21452); assay: Inhibition of human NK2 receptor at 1 uM relative to control
# T4 sequence (whole entry): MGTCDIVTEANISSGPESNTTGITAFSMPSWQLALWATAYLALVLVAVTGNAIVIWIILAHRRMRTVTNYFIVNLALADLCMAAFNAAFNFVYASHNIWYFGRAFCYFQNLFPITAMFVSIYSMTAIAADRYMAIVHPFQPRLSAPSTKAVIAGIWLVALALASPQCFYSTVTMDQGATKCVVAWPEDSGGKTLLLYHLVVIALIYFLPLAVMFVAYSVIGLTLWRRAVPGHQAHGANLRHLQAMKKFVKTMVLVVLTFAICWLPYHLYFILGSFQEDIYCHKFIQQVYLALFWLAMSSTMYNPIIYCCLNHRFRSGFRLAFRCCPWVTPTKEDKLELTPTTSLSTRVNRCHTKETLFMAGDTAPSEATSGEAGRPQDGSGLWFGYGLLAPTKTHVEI
# [19] = target: T2, P2X purinoceptor 7; assay: Antagonist activity at P2X7 receptor in human whole blood assessed as inhibition of BzATP-induced IL1beta release incubated 30 mins prior to BzATP-challenge measured after 1.5 hrs by ELISA
# [20] = Extraction ratio in mouse liver microsomes at 1 uM by LC/MS/MS analysis; assay type: ADME, Microsome; conditions: read-out: ERH
# [21] = target: T5, P2X purinoceptor 7 (Mus musculus, UniProt Q9Z1M0); assay: Antagonist activity at mouse P2X7 receptor assessed as inhibition of ATP-induced Ca2+ flux by FLIPR assay
# T5 sequence (Q9Z1M0 whole entry): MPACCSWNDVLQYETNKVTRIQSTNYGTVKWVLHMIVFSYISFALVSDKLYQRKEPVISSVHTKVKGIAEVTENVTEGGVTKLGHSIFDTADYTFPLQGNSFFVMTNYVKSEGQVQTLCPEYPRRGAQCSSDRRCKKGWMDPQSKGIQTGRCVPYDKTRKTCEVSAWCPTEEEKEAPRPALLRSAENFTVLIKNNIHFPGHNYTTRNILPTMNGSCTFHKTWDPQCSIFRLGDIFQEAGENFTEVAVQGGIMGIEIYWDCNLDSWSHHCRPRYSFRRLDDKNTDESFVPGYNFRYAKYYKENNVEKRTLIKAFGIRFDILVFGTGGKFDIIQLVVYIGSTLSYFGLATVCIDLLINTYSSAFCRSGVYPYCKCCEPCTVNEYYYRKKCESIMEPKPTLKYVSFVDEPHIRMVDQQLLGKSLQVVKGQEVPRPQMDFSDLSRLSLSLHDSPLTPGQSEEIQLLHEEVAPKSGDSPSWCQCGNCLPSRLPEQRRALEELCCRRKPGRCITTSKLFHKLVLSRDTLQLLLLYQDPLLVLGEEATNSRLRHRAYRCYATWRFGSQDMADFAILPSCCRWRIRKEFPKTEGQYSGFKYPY
# [22] = Extraction ratio in human liver microsomes at 1 uM by LC/MS/MS analysis; assay type: ADME, Microsome; conditions: read-out: ERH
# [23] = organism: Rattus norvegicus; assay: Ex-vivo SERT occupancy in Sprague-Dawley rat by autoradiographic analysis; assay type: functional
# [24] = system: Rattus norvegicus; assay: Ex-vivo P2X7 receptor occupancy in Sprague-Dawley rat brain assessed as inhibition of [3H]A804598 binding at 10 mg/kg, sc by autoradiographic analysis; assay type: functional, organism-based; design: dose 10 mg/kg
# Procedure, shortened: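 Single subcutaneous dose given to rats; P2X7 occupancy in brain was assessed ex vivo by autoradiography at several times after dosing, with plasma and brain drug levels measured in parallel. n = 3 per time point, mean ± SEM.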
# [25] = Plasma protein binding in rat by equilibrium dialysis method; assay type: ADME, cell-free; conditions: read-out: PPB (converted)
# [26] = Solubility of the compound at pH 7; assay type: physicochemical; conditions: buffer
# [27] = Protein binding in rat brain; assay type: ADME, tissue-based; conditions: brain tissue, read-out: PB (converted)
# [28] = system: Rattus norvegicus; assay: Ex-vivo P2X7 receptor occupancy in sc dosed Sprague-Dawley rat brain assessed as inhibition of [3H]A804598 binding after 15 mins by autoradiographic analysis; assay type: functional
# [29] = system: Rattus norvegicus; assay: Ex-vivo P2X7 receptor occupancy in Sprague-Dawley rat brain assessed as inhibition of [3H]A804598 binding at 30 mg/kg, sc by autoradiographic analysis; assay type: functional, organism-based; design: dose 30 mg/kg
# Procedure, shortened: (§1)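 Rat brain P2X7 occupancy by ex vivo autoradiography after one 30 mg/kg subcutaneous dose, followed over time. Plasma and brain drug levels were measured at the same time points. n = 3 per time point, mean ± SEM.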
# [30] = system: Rattus norvegicus; assay: Ex-vivo P2X7 receptor occupancy in Sprague-Dawley rat brain assessed as inhibition of [3H]A804598 binding at 30 mg/kg, sc after 2 hrs by autoradiographic analysis relative to control; assay type: functional; conditions: route subcutaneous; procedure, shortened: as §1
# Sodium-dependent serotonin transporter (Rattus norvegicus, UniProt P31652), sequence (P31652 whole entry): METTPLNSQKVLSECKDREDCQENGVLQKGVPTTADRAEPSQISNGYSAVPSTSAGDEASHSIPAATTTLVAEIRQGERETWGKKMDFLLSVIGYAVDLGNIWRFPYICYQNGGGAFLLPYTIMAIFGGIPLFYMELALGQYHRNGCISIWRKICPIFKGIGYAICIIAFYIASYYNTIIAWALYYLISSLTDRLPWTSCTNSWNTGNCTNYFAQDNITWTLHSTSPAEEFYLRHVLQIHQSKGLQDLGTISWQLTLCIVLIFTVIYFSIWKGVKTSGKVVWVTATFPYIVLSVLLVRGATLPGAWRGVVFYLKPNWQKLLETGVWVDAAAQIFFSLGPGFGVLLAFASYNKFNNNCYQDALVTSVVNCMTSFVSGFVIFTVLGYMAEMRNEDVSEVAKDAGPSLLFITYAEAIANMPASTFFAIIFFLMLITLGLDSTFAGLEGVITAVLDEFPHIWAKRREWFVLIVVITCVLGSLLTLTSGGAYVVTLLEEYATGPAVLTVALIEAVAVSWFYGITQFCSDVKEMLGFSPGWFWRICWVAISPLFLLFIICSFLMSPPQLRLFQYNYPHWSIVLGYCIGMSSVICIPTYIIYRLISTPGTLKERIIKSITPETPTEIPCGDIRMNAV
# T3 sequence (Q01959 whole entry): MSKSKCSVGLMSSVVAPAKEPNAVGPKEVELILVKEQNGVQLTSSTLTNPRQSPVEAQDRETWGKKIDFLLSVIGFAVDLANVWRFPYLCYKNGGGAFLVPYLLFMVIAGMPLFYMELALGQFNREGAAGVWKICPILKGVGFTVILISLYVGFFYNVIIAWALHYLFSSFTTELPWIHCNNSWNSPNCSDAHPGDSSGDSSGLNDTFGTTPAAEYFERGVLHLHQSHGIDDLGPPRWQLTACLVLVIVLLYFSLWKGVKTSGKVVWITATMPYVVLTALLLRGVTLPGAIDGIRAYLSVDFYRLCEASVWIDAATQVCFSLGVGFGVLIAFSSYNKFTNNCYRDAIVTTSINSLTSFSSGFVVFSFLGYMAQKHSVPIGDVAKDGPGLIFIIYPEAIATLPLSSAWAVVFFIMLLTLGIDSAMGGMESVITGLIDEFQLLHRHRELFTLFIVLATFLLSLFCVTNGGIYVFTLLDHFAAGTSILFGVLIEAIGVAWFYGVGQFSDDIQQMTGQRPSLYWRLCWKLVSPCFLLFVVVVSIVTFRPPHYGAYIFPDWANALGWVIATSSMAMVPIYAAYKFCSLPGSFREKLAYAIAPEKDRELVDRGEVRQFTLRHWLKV
# Sodium-dependent serotonin transporter (Homo sapiens, UniProt P31645), sequence (P31645 whole entry): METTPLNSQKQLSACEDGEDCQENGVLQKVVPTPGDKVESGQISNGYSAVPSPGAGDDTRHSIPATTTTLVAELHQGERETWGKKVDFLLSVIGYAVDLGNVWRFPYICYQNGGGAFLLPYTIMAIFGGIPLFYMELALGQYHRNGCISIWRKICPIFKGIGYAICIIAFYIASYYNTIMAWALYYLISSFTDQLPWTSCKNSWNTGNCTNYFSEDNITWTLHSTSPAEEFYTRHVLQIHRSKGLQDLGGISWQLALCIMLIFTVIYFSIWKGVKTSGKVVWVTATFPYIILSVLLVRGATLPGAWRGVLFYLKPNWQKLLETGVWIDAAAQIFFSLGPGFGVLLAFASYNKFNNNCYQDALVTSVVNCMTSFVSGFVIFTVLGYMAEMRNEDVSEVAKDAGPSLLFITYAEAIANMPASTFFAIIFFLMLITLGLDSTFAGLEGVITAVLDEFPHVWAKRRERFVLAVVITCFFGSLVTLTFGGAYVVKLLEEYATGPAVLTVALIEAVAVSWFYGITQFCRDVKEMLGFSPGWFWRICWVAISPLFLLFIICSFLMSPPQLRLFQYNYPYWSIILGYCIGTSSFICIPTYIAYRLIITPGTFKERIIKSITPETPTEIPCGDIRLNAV
SMILES,solubility [1] [µM],fraction unbound [2],IC50 [4] [nM],hepatic extraction ratio at 1 µM [5],IC50 [10] [nM],Ki [12] [nM],Ki [14] [nM],Ki [17] [nM],IC50 [19] [nM],hepatic extraction ratio at 1 µM [20],IC50 [21] [nM],hepatic extraction ratio at 1 µM [22],fraction unbound [25],solubility [26] [µM],fraction unbound [27],other results
CN1CCc2c(cccc2C(=O)NCC2(N3CCN(c4ccccc4)CC3)CCCCC2)C1,95,0.165,15.8,0.86,39.8,12.6,20,0.794,200,0.9,79.4,0.9,0.044,90,0.024,"Papp A→B at 1 h, 1 µM [3]: 11 ×10⁻⁶ cm/s; Papp B→A at 1 µM [6]: 2.1 ×10⁻⁶ cm/s; Ki [7]: 15.8 nM; ED50 [8]: 0.3 mg/kg; inhibition [9]: 54%; IC50 [11]: 290 nM; IC50 [13]: 20 nM; inhibition [15]: 93%; IC50 [16]: 910 nM; inhibition [18]: 68%; ED50 [23]: 24 mg/kg; Activity [24]: Active"
O=C(NCC1(N2CCN(c3ccccc3)CC2)CCOCC1)c1cccnc1Sc1ccccc1,400,0.022,63.1,> 0.92,25.1,12.6,3160,2,200,> 0.93,31.6,> 0.95,0.029,31,0.017,ED50 [28]: 2.5 mg/kg; Activity [29]: Active; Occ [30]: >50%
